From ChEMBL document CHEMBL3407335, “SAR-guided development and characterization of a potent antitumor compound toward B-cell neoplasms with no detectable cytotoxicity toward healthy cells” (J Med Chem, 2015) come the findings set out here.

pIC50: −log10 of the molar value.

The nature of assay [1]: Cytotoxicity against mouse M210B4 cells after 48 hrs by CellTitre-Blue assay. Format: cell-based. The conditions noted are these: M210B4, 48 h. The essentials: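 Murine bone marrow fibroblasts served as the non-malignant counter-screen. Compound was tested at six levels (0.1, 1, 5, 10, 50, 100 μM) for 48 h. Viability was read by CellTiter-Blue. IC50 came from at least two independent experiments with three replicates each.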

The nature of assay [2]: Cytotoxicity against human U2940 cells after 48 hrs by CellTitre-Blue assay. The format is functional, cell-based. The following applies: U-2940, 48 h. The essentials:
(§1)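 Screening used phenol red-free RPMI 1640 + L-glutamine with 10% FBS and 1% PenStrep. Exposure was 48 h in triplicate, with CellTiter-Blue read-out. IC50 came from at least two independent experiments, each in triplicate.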

In assay [3] the test system is Jurkat. Briefly: Cytotoxicity against human Jurkat cells after 24 hrs by MTT assay. Format: functional, cell-based.
The nature of assay [4]: Cytotoxicity against human MEC1 cells after 48 hrs by CellTitre-Blue assay. The format is functional, cell-based. The conditions noted are these: MEC1, 48 h. In a few lines:
as §1

Assay [5] concerns K562. The assay can be described thus: Cytotoxicity against human K562 cells after 24 hrs by MTT assay. The conditions noted are these: K562, 24 h. The format is functional, cell-based.
Assay [6] in a line: Cytotoxicity against human OCI-LY7 cells after 48 hrs by CellTitre-Blue assay. The format is functional, cell-based. The following applies: OCI-Ly7, 48 h. In a few lines: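 OCI-LY7 assays were run in IMDM + GlutaMAX with 25 mM HEPES, phenol red, 20% FBS and 1% PenStrep. […] Viability was read by CellTiter-Blue. IC50 came from at least two independent experiments, each with three replicates.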

The nature of assay [7]: Cytotoxicity against human HL60 cells after 48 hrs by CellTitre-Blue assay. The format is functional, cell-based. The following applies: HL-60, 48 h. In a few lines: (§2)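 Cell lines in phenol red-free RPMI 1640 with L-glutamine, 10% FBS and 1% penicillin/streptomycin. Cells exposed in triplicate to increasing compound concentrations for 48 h at 37 °C. CellTiter-Blue read-out, normalized to vehicle-only cells. IC50 from two independent experiments.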

For assay [8], the system named is Jurkat. The assay can be described thus: Cytotoxicity against human Jurkat cells after 48 hrs by CellTitre-Blue assay. Format: functional, cell-based. The essentials: as §2
For assay [9], the system named is CCRF-CEM. Briefly: Cytotoxicity against human CCRF-CEM cells assessed as reduction in cell viability at <1 uM after 48 hrs by CellTitre-Blue assay. The format is functional. The essentials:
(§3)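 Cell lines were maintained in RPMI 1640 + GlutaMAX with 10% FBS and 1% penicillin/streptomycin at 37 °C under 5% CO2. For the assay, cells went into phenol red-free RPMI 1640 + L-glutamine with 10% FBS and 1% PenStrep. They were incubated in triplicate with increasing compound concentrations for 48 h. Viability was read by CellTiter-Blue, normalized to vehicle-only cells, and reported as mean plus SD.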

Assay [10] concerns Jurkat. The assay can be described thus: Cytotoxicity against human Jurkat cells assessed as reduction in cell viability at <1 uM after 48 hrs by CellTitre-Blue assay. The format is functional. The essentials:
as §3

Assay [11] relates to PBMC. Briefly: Cytotoxicity against healthy human PBMC after 48 hrs by CellTitre-Blue assay. The format is cell-based. In a few lines: (§4)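 Cryopreserved PBMC (CLL patients N = 15; healthy donors N = 4) thawed and cultured overnight in phenol red-free RPMI 1640 with L-glutamine and 20% FBS. Suspension culture at 300 000 cells per well with increasing compound concentrations for 48 h, in triplicate. CellTiter-Blue viability normalized to vehicle; IC50 fitted from the mean values of all samples.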

Assay [12] relates to PBMC. Briefly: Cytotoxicity against patient PBMC after 48 hrs by CellTitre-Blue assay in presenc of mouse M210B4 cells. Format: cell-based. The conditions noted are these: Homo sapiens. In a few lines: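 M2-10B4 mouse fibroblasts were seeded and left overnight to form a confluent layer. Medium was then replaced by 3 million PBMC from CLL patients (N = 9), which had been thawed and held overnight, in RPMI with 20% FBS. Cocultures were exposed to increasing compound concentrations for 48 h, in triplicate. CellTiter-Blue viability normalized to vehicle; IC50 from mean values of all samples.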

Assay [13] in a line: Cytotoxicity against human SUDHL9 cells after 48 hrs by CellTitre-Blue assay. Format: functional, cell-based. The following applies: SUDHL9, 48 h. In a few lines:
as §2

A short description of assay [14]: Cytotoxicity against human HL60 cells assessed as reduction in cell viability at <1 uM after 48 hrs by CellTitre-Blue assay. The format is functional, HL-60. The essentials: as §3
For assay [15], the system named is K562. Briefly: Cytotoxicity against human K562 cells assessed as reduction in cell viability at <1 uM after 48 hrs by CellTitre-Blue assay. Format: functional. The essentials: as §3
For assay [16], the system named is CCRF-CEM. Briefly: Cytotoxicity against human CCRF-CEM cells after 48 hrs by CellTitre-Blue assay. The format is functional, cell-based. In a few lines:
as §2

Assay [17] can be described thus: Cytotoxicity against human SU-DHL6 cells after 48 hrs by CellTitre-Blue assay. The format is functional, cell-based. The conditions noted are these: SU-DHL-6, 48 h. The essentials: as §2
Assay [18] has as its system PBMC. Briefly: Cytotoxicity against patient PBMC after 48 hrs by CellTitre-Blue assay. Format: cell-based. The conditions noted are these: Homo sapiens. In a few lines:
as §4

As to `CCOc1ccccc1C(=O)/C=C/c1ccc2ccccc2c1`, the pIC50 (commonly the negative decadic logarithm of the IC50, by convention in mol/L) in assay [1] is 5.11; in [2] it was 5.62; with Jurkat [3], 4.68; in assay [4], 7.22; in the assay on K562 [5] it was 4.40; in assay [6] it was 7.22.

Regarding `COc1ccccc1C(=O)/C=C/c1ccc2ccccc2c1`, the negative-log IC50 (pIC50) is 4.38 in assay [1], 5.39 in assay [2], 6.37 in [4] and 6.34 in [6].

`CCCOc1ccccc1C(=O)/C=C/c1ccc2ccccc2c1`: the pIC50 in assay [1] was < 4.00; in [2] it was 5.28; in [4], 6.89; in assay [6], 7.00.

Turning to `CCCCOc1ccccc1C(=O)/C=C/c1ccc2ccccc2c1`, the pIC50 was < 4.00 in assay [1], 5.28 in assay [2], 6.15 in assay [4] and 6.92 in assay [6].

Consider `CC(C)Oc1ccccc1C(=O)/C=C/c1ccc2ccccc2c1`, for which the pIC50 was < 4.00 in assay [1], 4.96 in assay [2], 5.92 in [4] and 6.82 in assay [6].

As to `Cc1ccccc1C(=O)/C=C/c1ccc2ccccc2c1`, the pIC50 in [1] is 4.14; in assay [2], 5.00; in [4], 5.19; in assay [6], 5.31.

As for `CCOc1ccccc1C(=O)/C=C/c1ccc2cc(OC)ccc2c1`, the pIC50 in assay [1] was < 4.00; in [2] it was 4.60; in assay [4], 5.14; in assay [6], 6.00.

Take `C=Cc1cccc(/C=C/C(=O)c2ccccc2OCC)c1`: the pIC50 in [1] is < 4.00; in assay [2] it was 5.60; in assay [4], 6.70; in assay [6] it was 6.30.

In the case of `CCOc1ccccc1C(=O)/C=C/c1ccc2c(c1)OCO2`, the pIC50 in [1] is < 4.00; in assay [2], 5.02; in [4] it was 5.96; in assay [6], 6.89.

Consider `CCOc1ccccc1C(=O)/C=C/c1cccc2ccccc12`, for which the pIC50 in [1] was 4.77; in [2], 5.13; in [4], 5.72; in [6], 5.82.

For the compound `CCOc1ccccc1C(=O)/C=C/c1c2ccccc2cc2ccccc12`, the pIC50 in assay [2], in assay [4] and in assay [6] was < 4.00 in each case.

For the compound `CCOc1ccccc1C(=O)/C=C/c1cc2ccccc2c2ccccc12`, the pIC50 in assay [1] is < 4.00; in assay [2], 4.40; in assay [4], 5.80; in assay [6] it was 6.17.

For the compound `CCOc1ccccc1C(=O)/C=C/c1ccc2sccc2c1`, the negative logarithm of the IC50 (pIC50) in assay [1] was 4.68; in assay [2], 5.04; in assay [4], 6.47; in assay [6], 6.47.

Regarding `CCOc1ccccc1C(=O)/C=C/c1csc2ccccc12`, the pIC50 was 5.09 in assay [1], 6.07 in assay [2], 6.77 in assay [4] and 7.00 in [6].

With `CCOc1ccccc1C(=O)/C=C/c1cc2ccccc2[nH]1`, the pIC50 was 7.80 in assay [7]; 7.42 in the assay with Jurkat [8]; 4.72 in [1]; 5.54 in assay [2]; 4.85 in the assay on PBMC [11]; 7.66 in assay [4]. Further, the negative logarithm of the IC50 (pIC50) in the assay with PBMC [12] is 6.17; in [13], 7.51; in [6], 7.28; in the assay with CCRF-CEM [16] it was 7.49; in assay [17], 7.25; with PBMC [18] it was 5.92. Also, the Activity with CCRF-CEM [9] is <30%; in the assay on Jurkat [10], <30%; in [14] it was <30%; with K562 [15] it was 60%.

As to `CCOc1cccc(C(=O)/C=C/c2ccc3ccccc3c2)c1`, the values for the pIC50 in assay [2], in assay [4] and in assay [6] were 4.80, 5.54 and 5.74, respectively.

As to `CCOc1cccc(C(=O)/C=C/c2csc3ccccc23)c1`, the results for the pIC50 in [2], in assay [4] and in assay [6] were 5.12, 5.66 and 5.77, respectively.

With `CCOc1ccc(C(=O)/C=C/c2csc3ccccc23)cc1`, the pIC50 in [2] is 4.82; in assay [4] it was 5.12; in assay [6] it was 5.32.

For `CCOc1cccc(C(=O)/C=C/c2cc3ccccc3[nH]2)c1`, the values for the pIC50 in [4] and in assay [6] were 5.48 and 5.32, respectively.

On to `CCOc1ccc(C(=O)/C=C/c2cc3ccccc3[nH]2)cc1`, for which the pIC50 in assay [4] is < 4.00; in assay [6] it was 4.60.

On to `Nc1nc(F)nc2c1ncn2[C@@H]1O[C@H](CO)[C@@H](O)[C@@H]1O` [FLUDARABINE], for which the pIC50 in the assay with PBMC [11] was 4.85; with PBMC [12], 5.00; in the assay on PBMC [18], 5.72.
